Experimental data taken from ChEMBL document CHEMBL4364266, “Design, synthesis and biological evaluation of novel 2,3,4,9-tetrahydro-1H-pyrido[3,4-b]indole triazole derivatives as potent TRPV1 antagonists” (Eur J Med Chem, 2019).
Activity calls are given as the source filed them.

Test system: Mus musculus
Assay: Antinociceptive activity in KM mouse model of capsaicin-induced pain assessed as reduction in paw licking time at 1 to 10 mg/kg, po administered as single dose pretreated for 30 mins followed by capsaicin challenge and measured for 5 mins
Format: functional, organism-based

Structure (SMILES) | Activity
Clc1ccc(Cl)c(-n2cc(CN3CCc4c([nH]c5ccccc45)C3)nn2)c1 | inactive
O=[N+]([O-])c1ccc(-n2cc(CN3CCc4c([nH]c5ccccc45)C3)nn2)cc1 | inactive

Test system: Mus musculus
Assay: Antinociceptive activity in KM mouse model of acetic acid induced pain assessed as suppression of writhes at 30 mg/kg, po administered as single dose pretreated for 30 mins followed by acetic acid challenge and measured for 15 mins
Format: functional, organism-based
Procedure, shortened: (§1)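 Male KM mice (18-22 g, n = 6 per group) received 30 mg/kg intragastrically as a suspension in 0.5% CMC-Na, 30 min before testing. Capsaicin test: 20 µL capsaicin injected s.c. into the dorsal right hind paw, with paw licking time summed over 5 min. Writhing test: 0.6% acetic acid given i.p. at 0.1 mL/10 g, with writhes counted for 15 min. Tail-flick test: 12 s cut-off.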

Structure (SMILES) | Activity
Clc1ccc(Cl)c(-n2cc(CN3CCc4c([nH]c5ccccc45)C3)nn2)c1 | Active
O=[N+]([O-])c1ccc(-n2cc(CN3CCc4c([nH]c5ccccc45)C3)nn2)cc1 | Active

Test system: Mus musculus
Assay: Antinociceptive activity in KM mouse model of acetic acid induced pain assessed as suppression of writhes at 1 to 10 mg/kg, po administered as single dose pretreated for 30 mins followed by acetic acid challenge and measured for 15 mins
Format: functional, organism-based

Structure (SMILES) | Activity
Clc1ccc(Cl)c(-n2cc(CN3CCc4c([nH]c5ccccc45)C3)nn2)c1 | inactive
O=[N+]([O-])c1ccc(-n2cc(CN3CCc4c([nH]c5ccccc45)C3)nn2)cc1 | inactive

Test system: Mus musculus
Assay: Antinociceptive activity in KM mouse model of thermal-induced nociception assessed as increase in latency to tail withdrawal at 1 to 10 mg/kg, po administered as single dose pretreated for 30 mins
Format: functional, organism-based

Structure (SMILES) | Activity
Clc1ccc(Cl)c(-n2cc(CN3CCc4c([nH]c5ccccc45)C3)nn2)c1 | inactive
O=[N+]([O-])c1ccc(-n2cc(CN3CCc4c([nH]c5ccccc45)C3)nn2)cc1 | inactive

Test system: Mus musculus
Assay: Antinociceptive activity in KM mouse model of capsaicin-induced pain assessed as reduction in paw licking time at 30 mg/kg, po administered as single dose pretreated for 30 mins followed by capsaicin challenge and measured for 5 mins
Format: functional, organism-based
Procedure, shortened: as §1

Structure (SMILES) | Activity
Clc1ccc(Cl)c(-n2cc(CN3CCc4c([nH]c5ccccc45)C3)nn2)c1 | Active
O=[N+]([O-])c1ccc(-n2cc(CN3CCc4c([nH]c5ccccc45)C3)nn2)cc1 | Active

Test system: Mus musculus
Assay: Antinociceptive activity in KM mouse model of thermal-induced nociception assessed as increase in latency to tail withdrawal at 30 mg/kg, po administered as single dose pretreated for 30 mins
Format: functional, organism-based
Procedure, shortened: as §1

Structure (SMILES) | Activity
Clc1ccc(Cl)c(-n2cc(CN3CCc4c([nH]c5ccccc45)C3)nn2)c1 | Active
O=[N+]([O-])c1ccc(-n2cc(CN3CCc4c([nH]c5ccccc45)C3)nn2)cc1 | Active

Target: T1, Transient receptor potential cation channel subfamily V member 1 (Homo sapiens, UniProt Q8NER1)
Assay: Antagonist activity at capsaicin-induced human recombinant TRPV1 expressed in CHO-K1 cells co-expressing aequorin incubated for 2.5 mins in presence of ATP followed by capsaicin addition by luminescence assay
Format: cell-based
Procedure, shortened: (§2)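 Aequorin cells expressing recombinant human TRPV1 were loaded with coelenterazine for 4 h in the dark. Assay buffer was DMEM-F12 with 15 mM HEPES (pH 7.0) and 0.1% BSA. Cells were added to compound and incubated 2.5 min, then challenged with capsaicin or with HCl at pH 5.0, and luminescence was read at once. Digitonin (100 µM) and ATP (50 µM) served as reference blanks. Mean ± SEM of at least three experiments.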

T1 sequence (Q8NER1 whole entry): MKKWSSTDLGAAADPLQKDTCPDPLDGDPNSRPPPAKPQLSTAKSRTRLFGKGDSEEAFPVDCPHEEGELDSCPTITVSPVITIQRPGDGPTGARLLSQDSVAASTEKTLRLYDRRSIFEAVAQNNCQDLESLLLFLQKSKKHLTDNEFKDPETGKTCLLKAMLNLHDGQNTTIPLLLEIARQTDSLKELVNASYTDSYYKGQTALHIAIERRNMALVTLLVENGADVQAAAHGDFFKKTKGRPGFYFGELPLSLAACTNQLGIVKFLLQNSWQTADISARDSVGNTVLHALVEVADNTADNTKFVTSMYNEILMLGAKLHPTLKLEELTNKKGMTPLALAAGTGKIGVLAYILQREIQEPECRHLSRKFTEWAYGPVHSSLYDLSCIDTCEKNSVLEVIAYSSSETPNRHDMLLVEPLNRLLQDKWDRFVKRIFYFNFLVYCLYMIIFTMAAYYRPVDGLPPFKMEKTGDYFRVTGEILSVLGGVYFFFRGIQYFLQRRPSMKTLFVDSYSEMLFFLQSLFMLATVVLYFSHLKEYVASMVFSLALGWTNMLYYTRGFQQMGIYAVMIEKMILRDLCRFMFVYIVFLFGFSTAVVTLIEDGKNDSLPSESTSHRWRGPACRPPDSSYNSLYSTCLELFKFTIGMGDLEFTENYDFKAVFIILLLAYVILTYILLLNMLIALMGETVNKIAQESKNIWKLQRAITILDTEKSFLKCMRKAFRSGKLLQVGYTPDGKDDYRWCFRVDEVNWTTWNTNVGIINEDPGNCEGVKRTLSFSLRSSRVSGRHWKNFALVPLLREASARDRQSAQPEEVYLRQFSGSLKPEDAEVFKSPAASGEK

Structure (SMILES) | IC50
Fc1cccc(-n2cc(CN3CCc4c([nH]c5ccccc45)C3)nn2)c1 | 385 nM
CC(C)(C)c1ccc(-n2cc(CN3CCc4ccccc43)nn2)cc1 | 22600 nM
FC(F)(F)c1ccccc1-n1cc(CN2CCc3ccccc32)nn1 | 4940 nM
Clc1ccc(Cl)c(-n2cc(CN3CCc4c([nH]c5ccccc45)C3)nn2)c1 | 112 nM
O=[N+]([O-])c1ccc(-n2cc(CN3CCc4c([nH]c5ccccc45)C3)nn2)cc1 | 121 nM

Target: T1, Transient receptor potential cation channel subfamily V member 1
Assay: Antagonist activity at low pH-induced human recombinant TRPV1 expressed in CHO-K1 cells co-expressing aequorin at 50 uM incubated for 2.5 mins in presence of ATP followed by hydrochloride addition at pH 5 by luminescence assay relative to control
Format: cell-based
Procedure, shortened: as §2

Structure (SMILES) | inhibition
Fc1cccc(-n2cc(CN3CCc4c([nH]c5ccccc45)C3)nn2)c1 | 71%
CC(C)(C)c1ccc(-n2cc(CN3CCc4ccccc43)nn2)cc1 | 32%
FC(F)(F)c1ccccc1-n1cc(CN2CCc3ccccc32)nn1 | 55%
Clc1ccc(Cl)c(-n2cc(CN3CCc4c([nH]c5ccccc45)C3)nn2)c1 | 79%
O=[N+]([O-])c1ccc(-n2cc(CN3CCc4c([nH]c5ccccc45)C3)nn2)cc1 | 86%

Test system: Mus musculus
Assay: Effect on body temperature in KM mouse assessed as increase in rectal temperature at 30 mg/kg, po administered as single dose measured every 30 mins for 60 mins by electric probe thermometer
Format: functional, organism-based
Procedure, shortened: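 Male KM mice (n = 6) were dosed intragastrically with 30 mg/kg in 0.5% CMC-Na, or with vehicle. Body temperature was taken with an electric probe thermometer at 0, 30, 60, 90 and 120 min after dosing. Results given as temperature or as the change from 0 min, mean ± SEM, with Dunnett's test against vehicle.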

Structure (SMILES) | Activity
Clc1ccc(Cl)c(-n2cc(CN3CCc4c([nH]c5ccccc45)C3)nn2)c1 | Active
O=[N+]([O-])c1ccc(-n2cc(CN3CCc4c([nH]c5ccccc45)C3)nn2)cc1 | Active
